Experimental data taken from article PMC11956031 (RSC Medicinal Chemistry, 2025).

How the values were obtained:
[1] = tested on: human embryonic kidney (HEK-293) cells; experiment: MTT cytotoxicity, non-tumor HEK-293 cells; assay type: cell-based; conditions: read-out: IC50 HEK-293, 72 h incubation
Method in brief: (§1)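 Cells kept in log phase at 37 °C, 5% CO2, 10% FCS, 2 mM L-glutamine; RPMI-1640 for HCT-15, PSN-1, NTERA-2, 2008 and C13*; DMEM for MDA-MB-231 and HEK293; F-12 HAM's for CHO. C13* selected from 2008 with low-dose cisplatin. 72 h exposure, 0.5% final DMSO. IC50 at 570 nm vs untreated by 4-PL. RF = C13*/2008 IC50; panel average of IC50s.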

[2] = tested on: 2008 (ovarian) cancer cells; experiment: MTT cytotoxicity, 2008 cells, 72 h; assay type: cell-based, human; conditions: read-out: IC50 2008, 72 h incubation
Method in brief: as §1

[3] = tested on: C13* cancer cells (ovarian, resistant to cisplatin); experiment: MTT cytotoxicity, cisplatin-resistant C13* cells, 72 h; assay type: cell-based, human
Method in brief: as §1

[4] = tested on: 2008 cancer cell spheroids; experiment: 3D spheroids APH assay, 2008; assay type: cell-based, human; conditions: read-out: IC50 3D spheroids 2008, 72 h incubation
Method in brief: (§2)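 2.5 × 10^3 2008 or NTERA-2 cells per well grown as spheroids in phenol red-free F-12 HAM's with 10% FCS and 20% methyl cellulose stock. Treated 72 h; DMSO stocks, 0.5% final DMSO; cisplatin from 0.9% NaCl. Viability by modified acid phosphatase assay. IC50 from 405 nm absorbance vs untreated, 4-PL fit.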

[5] = tested on: NTERA-2 (embryonal) cancer cells; experiment: MTT cytotoxicity, NTERA-2 cells, 72 h; assay type: cell-based, human; conditions: read-out: IC50 NTERA-2, 72 h incubation
Method in brief: as §1

[6] = tested on: Chinese hamster ovary (CHO) cells; experiment: MTT cytotoxicity, non-tumor CHO cells; assay type: cell-based; conditions: read-out: IC50 CHO, 72 h incubation
Method in brief: as §1

[7] = tested on: PSN-1 (pancreatic) cancer cells; experiment: MTT cytotoxicity, PSN-1 cells, 72 h; assay type: cell-based, human; conditions: read-out: IC50 PSN-1, 72 h incubation
Method in brief: as §1

[8] = tested on: NTERA-2 cancer cell spheroids; experiment: 3D spheroids APH assay, NTERA-2; assay type: cell-based, human; conditions: read-out: IC50 3D spheroids NTERA-2, 72 h incubation
Method in brief: as §2

[9] = tested on: MDA-MB-231 (breast) cancer cells; experiment: MTT cytotoxicity, MDA-MB-231 cells, 72 h; assay type: cell-based, human; conditions: read-out: IC50 MDA-MB-231, 72 h incubation
Method in brief: as §1

[10] = tested on: HCT-15 (colorectal) cancer cells; experiment: MTT cytotoxicity, HCT-15 cells, 72 h; assay type: cell-based, human; conditions: read-out: IC50 HCT-15, 72 h incubation
Method in brief: as §1

With `N.N.[Cl][Pt][Cl]` [Cisplatin, cisplatin] the IC50 [1] was 14 ± 3 µM, the IC50 [2] was 2 ± 1 µM and the “resistance factor (RF)” value ([3]; in brackets, ratio IC50 resistant C13* / sensitive 2008 cells) was 11.7. It also gave an IC50 ([3]; read-out: IC50 C13*, 72 h incubation, MTT, cisplatin-resistant cells) of 25 ± 2 µM, an IC50 [4] of 13.9 ± 0.8 µM and an IC50 [5] of 15 ± 3 µM. For the same molecule, the IC50 [6] was 29 ± 3 µM, the IC50 [7] was 12 ± 3 µM and the IC50 [8] was 50 ± 5 µM. The IC50 [9] was 22 ± 4 µM and the IC50 [10] was 14 ± 2 µM.
